Experiment [1] deals with Lipid bilayer. As to the kind of experiment: Induction of membrane perturbation in DC22:1PC LUV bilayer assessed as change in deltaG for gramicidin mixture monomer to dimer by fluorescence quenching assay (reference value: 0 kcal/mol).
Experiment [2] has as its system Lipid bilayer. As to the kind of experiment: Induction of membrane perturbation in DC18:1PC LUV bilayer assessed as effect on potential of mean force by measuring reduction in deltaG for gramicidin mixture monomer to dimer and pure gramicidin-bilayer by fluorescence quenching assay.
In experiment [3] the test system is Lipid bilayer. As to the kind of experiment: Induction of membrane perturbation in DC22:1PC LUV bilayer assessed as change in deltaG for pure gramicidin monomer to dimer by fluorescence quenching assay (reference value: 0 kcal/mol).
For experiment [4], the system named is Lipid bilayer. As to the kind of experiment: Induction of membrane perturbation in DC20:1PC LUV bilayer assessed as fluorescence quench rate by measuring gramicidin mixture monomer to dimer equilibrium at 100 uM by fluorescence quenching assay.
In experiment [5] the test system is Lipid bilayer. Kind of experiment: Induction of membrane perturbation in DC22:1PC LUV bilayer assessed as fluorescence quench rate by measuring gramicidin mixture monomer to dimer equilibrium at 100 uM by fluorescence quenching assay.
The test system of experiment [6] is Lipid bilayer. As to the kind of experiment: Induction of membrane perturbation in DC22:1PC LUV bilayer assessed as effect on potential of mean force by measuring reduction in deltaG for gramicidin mixture monomer to dimer and pure gramicidin-bilayer by fluorescence quenching assay.
Experiment [7] has as its system Lipid bilayer. As to the kind of experiment: Induction of membrane perturbation in DC18:1PC LUV bilayer assessed as fluorescence quench rate by measuring gramicidin mixture monomer to dimer equilibrium at 100 uM by fluorescence quenching assay.
The subject of experiment [8] is Lipid bilayer. As to the kind of experiment: Induction of membrane perturbation in DC22:1PC LUV bilayer assessed as fluorescence quench rate by measuring increase in R(drug)/R(control) ratio at gD:lipid molar ratio of > 1:400 in presence of 10 mol % cholesterol by fluorescence quenching assay. The essentials:
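Cholesterol added at 10 mol % before LUV formation; DC22:1PC vesicles made with gD:lipid molar ratios between 1:200 and 1:2000, ANTS-loaded. Tl+ influx was followed by stopped-flow fluorescence quench at 25 °C (ex 352 nm, em >450 nm), and traces were fitted to a stretched exponential.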

The test system of experiment [9] is Lipid bilayer. Kind of experiment: Induction of membrane perturbation in DC22:1PC LUV bilayer assessed as effect on potential of mean force by measuring increase in deltaG for gramicidin mixture monomer to dimer and pure gramicidin-bilayer by fluorescence quenching assay. The essentials:
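ΔΔG(monomer↔dimer) was derived from Tl+/ANTS quench-rate ratios in DC22:1PC LUVs at 1:2000 gramicidin:lipid. Ratios were adjusted for estimated bilayer drug mole fraction and extrapolated linearly to a drug:lipid ratio of 0.084, matching the coarse-grained simulations. Stopped-flow was run at 25 °C.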

Experiment [10] deals with Lipid bilayer. As to the kind of experiment: Induction of membrane perturbation in DC20:1PC LUV bilayer assessed as fluorescence quench rate by measuring gramicidin mixture monomer to dimer equilibrium at 10 uM by fluorescence quenching assay.
For experiment [11], the system named is Lipid bilayer. As to the kind of experiment: Induction of membrane perturbation in DC22:1PC LUV bilayer assessed as fluorescence quench rate by measuring gramicidin mixture monomer to dimer equilibrium at 10 uM by fluorescence quenching assay. The essentials: (§1)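 ANTS-loaded (25 mM) DC22:1PC LUVs with gD at gramicidin:lipid 1:2000, rehydrated to 10 mM lipid, 3 h equilibration, 1 min sonication. Drug-exposed vesicles were incubated ≥10 min at 25 °C in the dark, then mixed by stopped-flow with Tl+ quench buffer (50 mM TlNO3, pH 7). Fluorescence (ex 352, em >450 nm) was fitted to a stretched exponential; rate given relative to drug-free control.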

For experiment [12], the system named is Lipid bilayer. As to the kind of experiment: Induction of membrane perturbation in DC22:1PC LUV bilayer assessed as fluorescence quench rate by measuring increase in R(drug)/R(control) ratio by fluorescence quenching assay. The essentials:
as §1

In experiment [13] the test system is Lipid bilayer. As to the kind of experiment: Induction of membrane perturbation in DC18:1PC LUV bilayer assessed as fluorescence quench rate by measuring gramicidin mixture monomer to dimer equilibrium at 10 uM by fluorescence quenching assay. The method in brief: (§2)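 DC18:1PC LUVs (gramicidin mixture gD:lipid 1:40,000) loaded with 25 mM ANTS at 10 mM lipid, equilibrated 3 h at room temperature, sonicated 1 min, about 130 nm diameter. Drug added; samples held ≥10 min at 25 °C in the dark, then stopped-flow mixed with 50 mM TlNO3/94 mM NaNO3/10 mM HEPES, pH 7. Ex 352 nm, em >450 nm; quench rate from stretched-exponential fit.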

Experiment [14] deals with Lipid bilayer. Kind of experiment: Induction of membrane perturbation in DC20:1PC LUV bilayer assessed as fluorescence quench rate by measuring gramicidin mixture monomer to dimer equilibrium at 300 uM by fluorescence quenching assay.
Experiment [15] deals with Lipid bilayer. As to the kind of experiment: Induction of membrane perturbation in DC22:1PC LUV bilayer assessed as fluorescence quench rate by measuring gramicidin mixture monomer to dimer equilibrium at 300 uM by fluorescence quenching assay. The method in brief:
as §1

Experiment [16] deals with Lipid bilayer. As to the kind of experiment: Induction of membrane perturbation in DC18:1PC LUV bilayer assessed as fluorescence quench rate by measuring gramicidin mixture monomer to dimer equilibrium at 300 uM by fluorescence quenching assay. The method in brief:
as §2

In experiment [17] the test system is Lipid bilayer. Kind of experiment: Induction of membrane perturbation in DC18:1PC LUV bilayer assessed as fluorescence quench rate by measuring gramicidin mixture monomer to dimer equilibrium at 30 uM by fluorescence quenching assay. The essentials:
as §2

Experiment [18] relates to Lipid bilayer. Kind of experiment: Induction of membrane perturbation in DC20:1PC LUV bilayer assessed as fluorescence quench rate by measuring gramicidin mixture monomer to dimer equilibrium at 30 uM by fluorescence quenching assay.
Experiment [19] deals with Lipid bilayer. As to the kind of experiment: Induction of membrane perturbation in DC22:1PC LUV bilayer assessed as fluorescence quench rate by measuring gramicidin mixture monomer to dimer equilibrium at 30 uM by fluorescence quenching assay. The method in brief: as §1
Experiment [20] has as its system Lipid bilayer. Kind of experiment: Induction of membrane perturbation in DC20:1PC LUV bilayer assessed as fluorescence quench rate by measuring gramicidin mixture monomer to dimer equilibrium at 1800 uM by fluorescence quenching assay.
The test system of experiment [21] is Lipid bilayer. Kind of experiment: Induction of membrane perturbation in DC22:1PC LUV bilayer assessed as fluorescence quench rate by measuring gramicidin mixture monomer to dimer equilibrium at 1800 uM by fluorescence quenching assay. The essentials: as §1
Experiment [22] relates to Lipid bilayer. Kind of experiment: Induction of membrane perturbation in DC18:1PC LUV bilayer assessed as fluorescence quench rate by measuring gramicidin mixture monomer to dimer equilibrium at 1800 uM by fluorescence quenching assay. The method in brief: as §2
Experiment [23] relates to Lipid bilayer. Kind of experiment: Induction of membrane perturbation in DC22:1PC LUV bilayer assessed as fluorescence quench rate by measuring gramicidin mixture monomer to dimer equilibrium at 30000 uM by fluorescence quenching assay.
In experiment [24] the test system is Lipid bilayer. As to the kind of experiment: Induction of membrane perturbation in DC20:1PC LUV bilayer assessed as fluorescence quench rate by measuring gramicidin mixture monomer to dimer equilibrium at 30000 uM by fluorescence quenching assay.
Experiment [25] concerns Lipid bilayer. Kind of experiment: Induction of membrane perturbation in DC18:1PC LUV bilayer assessed as fluorescence quench rate by measuring gramicidin mixture monomer to dimer equilibrium at 30000 uM by fluorescence quenching assay.
The test system of experiment [26] is Lipid bilayer. As to the kind of experiment: Induction of membrane perturbation in DC22:1PC LUV bilayer assessed as fluorescence quench rate by measuring reduction in R(drug)/R(control) ratio by fluorescence quenching assay.

Calls of active or inactive are those of the source. The rule behind the calls is not given here.

For `COc1cc(CNC(=O)CCCC/C=C/C(C)C)ccc1O`, the deltaG in the experiment on Lipid bilayer [1] was -0.6 kcal/mol; with Lipid bilayer [3], -0.5 kcal/mol. The result in the experiment with Lipid bilayer [2], in the experiment with Lipid bilayer [5] and in the experiment on Lipid bilayer [6] was Active. In addition, the outcome in the experiment on Lipid bilayer [4] and in the experiment on Lipid bilayer [7] was inactive.

For the molecule `CC(C)CCC[C@@H](C)[C@H]1CC[C@H]2[C@@H]3CC=C4C[C@@H](O)CC[C@]4(C)[C@H]3CC[C@]12C`, the outcome in the experiment with Lipid bilayer [8] and with Lipid bilayer [9] was Active. For the same molecule, in the experiment on Lipid bilayer [3], the deltaG turned out to be 2.5 kcal/mol.

Regarding `CCCCCCCCCCCCOCCOCCOCCOCCOCCOCCO`, the figures for the deltaG in the experiment with Lipid bilayer [1] and with Lipid bilayer [3] were -1.5 kcal/mol and -1.4 kcal/mol, respectively. The result in the experiment with Lipid bilayer [10] and in the experiment on Lipid bilayer [13] was inactive. The outcome in the experiment on Lipid bilayer [11] and in the experiment with Lipid bilayer [6] was Active. Also, in the experiment on Lipid bilayer [12], the Activity result is “Dose-dependent effect”.

Turning to `CCCCCCCCCCCCOP(=O)([O-])OCC[N+](C)(C)C`, the deltaG in the experiment with Lipid bilayer [1] and in the experiment with Lipid bilayer [3] was -0.5 kcal/mol throughout. The result with Lipid bilayer [14] and in the experiment on Lipid bilayer [16] was inactive. The outcome in the experiment on Lipid bilayer [15] and with Lipid bilayer [6] was Active. In the experiment with Lipid bilayer [12], the Activity entry is “Dose-dependent effect”.

Regarding `Oc1ccc(/C=C/c2cc(O)cc(O)c2)cc1`, the deltaG in the experiment with Lipid bilayer [1] is -1.8 kcal/mol; with Lipid bilayer [3], -1.7 kcal/mol. In addition, the result in the experiment on Lipid bilayer [17] and with Lipid bilayer [18] was inactive. In addition, in the experiment on Lipid bilayer [12], the Activity entry is “Dose-dependent effect”. For the same molecule, the result in the experiment on Lipid bilayer [6] and with Lipid bilayer [19] was Active.

In the case of `CC(C)(C)CC(C)(C)c1ccc(OCCOCCOCCOCCOCCOCCOCCOCCOCCOCCO)cc1`, the deltaG in the experiment on Lipid bilayer [1] was -1.6 kcal/mol; in the experiment on Lipid bilayer [3], -1.5 kcal/mol. Also, the result in the experiment on Lipid bilayer [17] and with Lipid bilayer [18] was inactive. Further, the Activity result in the experiment on Lipid bilayer [12] is “Dose-dependent effect”. Also, the outcome with Lipid bilayer [6] and with Lipid bilayer [19] was Active.

For the molecule `CCCCCCCCO`, the outcome in the experiment with Lipid bilayer [20] and in the experiment on Lipid bilayer [22] was inactive. The deltaG was -0.3 kcal/mol with Lipid bilayer [1] and -0.4 kcal/mol with Lipid bilayer [3]. The result in the experiment with Lipid bilayer [21] and in the experiment with Lipid bilayer [6] was Active. The Activity result in the experiment on Lipid bilayer [12] was “Dose-dependent effect”.

Turning to `C1CCCCC1`, the deltaG in the experiment with Lipid bilayer [1] and in the experiment on Lipid bilayer [3] was 0 kcal/mol each time. The result in the experiment with Lipid bilayer [23] and in the experiment with Lipid bilayer [9] was Active. Also, the outcome in the experiment with Lipid bilayer [24] and in the experiment on Lipid bilayer [25] was inactive. The Activity result in the experiment with Lipid bilayer [26] was “Dose-dependent effect”.

For the origin of these results see ChEMBL document CHEMBL4665823, “Assessing the Perturbing Effects of Drugs on Lipid Bilayers Using Gramicidin Channel-Based In Silico and In Vitro Assays” (J Med Chem, 2020).
